# Columns and labels:
# Staphylococcus aureus [1] = assay: Antibacterial activity against methicillin/levofloxacin-resistant Staphylococcus aureus 156 in po dosed neutropenic CD1 mouse pneumonia model assessed as decrease in bacterial burden in lung administered as bid measured after 24 hrs; format: functional; details: for MIC: Staphylococcus aureus, 156, Lung
# Summary of the method: (§1)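 Neutropenic female CD-1 mice, 6 per group, infected in the lung with the MRSA isolate. Oral dosing began 3 h after challenge at 7.5, 15 and 30 mg/kg BID. Lungs were taken after 24 h of treatment and bacterial burden counted as CFU. Early-control and vehicle-treated groups served as reference. The levofloxacin comparator was given TID subcutaneously.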
# [2] = (§2) Apparent permeability across basolateral to apical side in MDCK cells; format: ADME, cell-based, Canis lupus familiaris; details: dog
# Summary of the method: (§3)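 Papp measured in wild-type MDCK cells in both apical-to-basolateral and basolateral-to-apical directions; values expressed in units of 1 × 10–6 cm/sec.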
# Plasma [3] = assay: Drug uptake in monkey plasma at 30 mg/kg, po by LC-MS/MS analysis; format: ADME, organism-based, Macaca mulatta; details: rhesus monkey, in vivo
# Summary of the method: (§4)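 Prodrug given orally to rat and dog at 3 mg/kg and to monkey at 30 mg/kg. Plasma parent exposure measured, with oral dosing of the parent at the same nominal dose as comparator.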
# DNA gyrase = DNA gyrase (Staphylococcus aureus, UniProt P0A0K8+P20831); assay: Inhibition of Staphylococcus aureus DNA gyrase; format: protein-complex assay
# Staphylococcus aureus [4] = assay: Antibacterial activity against Staphylococcus aureus ATCC 29213; format: functional
# Staphylococcus aureus [5] = assay: Antibacterial activity against methicillin-resistant Staphylococcus aureus 509 in po dosed neutropenic CD1 mouse pneumonia model assessed as decrease in bacterial burden in lung administered as bid measured after 24 hrs; format: functional; details: for MIC: Staphylococcus aureus, 509, Lung; summary of the method: as §1
# Plasma [6] = assay: Drug uptake in monkey plasma at 1 mg/kg, iv measured at 4 hrs by LC-MS/MS analysis; format: ADME, organism-based, Macaca mulatta; details: rhesus monkey, in vivo
# Summary of the method: (§5)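 Single IV dose, 1 mg/kg nominal, given to rat, dog and monkey. Plasma sampled over time for both prodrug and parent, with the parent exposure expressed as AUC. Dosing the parent itself IV at the same nominal dose served as the comparator.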
# [7] = (§6) Apparent permeability across apical to basolateral side in MDCK cells; format: ADME, cell-based, Canis lupus familiaris; details: dog; summary of the method: as §3
# Streptococcus pneumoniae = assay: Antibacterial activity against Streptococcus pneumoniae ATCC 10015; format: functional
# Plasma [8] = assay: Drug uptake in rat plasma at 1 mg/kg, iv measured at 4 hrs by LC-MS/MS analysis; format: ADME, organism-based; details: in vivo; summary of the method: as §5
# Plasma [9] = assay: Drug uptake in rat plasma at 3 mg/kg, po by LC-MS/MS analysis; format: ADME, organism-based; details: in vivo; summary of the method: as §4
# Enterococcus faecalis = assay: Antibacterial activity against Enterococcus faecalis ATCC 29212; format: functional
# Topoisomerase IV = Topoisomerase IV (Staphylococcus aureus, UniProt P0C1S7+P0C1U9); assay: Inhibition of Staphylococcus aureus DNA topoisomerase 4; format: protein-complex assay
# Plasma [10] = assay: Drug uptake in dog plasma at 3 mg/kg, po by LC-MS/MS analysis; format: ADME, organism-based, Canis lupus familiaris; details: in vivo; summary of the method: as §4
# Enterococcus faecium = assay: Antibacterial activity against Enterococcus faecium ATCC 49624; format: functional
# Plasma [11] = assay: Drug uptake in dog plasma at 1 mg/kg, iv measured at 4 hrs by LC-MS/MS analysis; format: ADME, organism-based, Canis lupus familiaris; details: in vivo; summary of the method: as §5
# Liver [12] = assay: Prodrug conversion in human liver S9 fractions assessed as formation of 1-ethyl-3-[6-fluoro-5-[2-(1-hydroxy-1-methyl-ethyl)pyrimidin-5-yl]-7-[(2R)-tetrahydrofuran-2-yl]-1H-benzimidazol-2-yl]urea by Michaelis-Menten plot analysis; format: ADME, subcellular, Liver S9 fraction
# Summary of the method: (§7)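 Prodrug incubated across 1 to 1000 μM in liver and intestinal S9 fractions from rat, dog, monkey and human. Formation of the parent compound was followed to characterize conversion kinetics.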
# MDCK [13] = assay: as §2; format: ADME, cell-based, Canis lupus familiaris; details: dog; summary of the method: as §3
# Staphylococcus aureus [14] = assay: Antibacterial activity against methicillin-resistant Staphylococcus aureus 509 in neutropenic CD1 mouse pneumonia model assessed as decrease in bacterial burden in lung at 30 mg/kg, po bid measured after 24 hrs; format: functional; summary of the method: as §1
# [15] = Prodrug conversion in dog intestine S9 fractions assessed as formation of 1-ethyl-3-[6-fluoro-5-[2-(1-hydroxy-1-methyl-ethyl)pyrimidin-5-yl]-7-[(2R)-tetrahydrofuran-2-yl]-1H-benzimidazol-2-yl]urea by Michaelis-Menten plot analysis; format: ADME, tissue-based, Canis lupus familiaris; summary of the method: as §7
# Plasma [16] = assay: Prodrug conversion in monkey plasma assessed as formation of 1-ethyl-3-[6-fluoro-5-[2-(1-hydroxy-1-methyl-ethyl)pyrimidin-5-yl]-7-[(2R)-tetrahydrofuran-2-yl]-1H-benzimidazol-2-yl]urea at 30 mg/kg, po by LC-MS/MS analysis; format: ADME, organism-based, Macaca mulatta; details: rhesus monkey, in vivo; summary of the method: as §4
# [17] = Aqueous solubility of the compound at pH 7; format: physicochemical; details: buffer
# Liver [18] = assay: Prodrug conversion in rat liver S9 fractions assessed as formation of 1-ethyl-3-[6-fluoro-5-[2-(1-hydroxy-1-methyl-ethyl)pyrimidin-5-yl]-7-[(2R)-tetrahydrofuran-2-yl]-1H-benzimidazol-2-yl]urea by Michaelis-Menten plot analysis; format: ADME, subcellular, Liver S9 fraction; summary of the method: as §7
# Liver [19] = assay: Prodrug conversion in dog liver S9 fractions assessed as formation of 1-ethyl-3-[6-fluoro-5-[2-(1-hydroxy-1-methyl-ethyl)pyrimidin-5-yl]-7-[(2R)-tetrahydrofuran-2-yl]-1H-benzimidazol-2-yl]urea by Michaelis-Menten plot analysis; format: ADME, subcellular, Canis lupus familiaris, Liver S9 fraction; summary of the method: as §7
# Intestine = assay: Prodrug conversion in rat intestine S9 fractions assessed as formation of 1-ethyl-3-[6-fluoro-5-[2-(1-hydroxy-1-methyl-ethyl)pyrimidin-5-yl]-7-[(2R)-tetrahydrofuran-2-yl]-1H-benzimidazol-2-yl]urea by Michaelis-Menten plot analysis; format: ADME, tissue-based; summary of the method: as §7
# Plasma [20] = assay: Prodrug conversion in dog plasma assessed as formation of 1-ethyl-3-[6-fluoro-5-[2-(1-hydroxy-1-methyl-ethyl)pyrimidin-5-yl]-7-[(2R)-tetrahydrofuran-2-yl]-1H-benzimidazol-2-yl]urea at 1 mg/kg, iv measured at 4 hrs by LC-MS/MS analysis; format: ADME, organism-based, Canis lupus familiaris; details: in vivo; summary of the method: as §5
# Staphylococcus aureus [21] = assay: Antibacterial activity against methicillin/levofloxacin-resistant Staphylococcus aureus 156 in neutropenic CD1 mouse pneumonia model assessed as decrease in bacterial burden in lung at 30 mg/kg, po bid measured after 24 hrs; format: functional; summary of the method: as §1
# Plasma [22] = assay: Prodrug conversion in rat plasma assessed as formation of 1-ethyl-3-[6-fluoro-5-[2-(1-hydroxy-1-methyl-ethyl)pyrimidin-5-yl]-7-[(2R)-tetrahydrofuran-2-yl]-1H-benzimidazol-2-yl]urea at 3 mg/kg, po by LC-MS/MS analysis; format: ADME, organism-based; details: in vivo; summary of the method: as §4
# Plasma [23] = assay: Prodrug conversion in dog plasma assessed as formation of 1-ethyl-3-[6-fluoro-5-[2-(1-hydroxy-1-methyl-ethyl)pyrimidin-5-yl]-7-[(2R)-tetrahydrofuran-2-yl]-1H-benzimidazol-2-yl]urea at 3 mg/kg, po by LC-MS/MS analysis; format: ADME, organism-based, Canis lupus familiaris; details: in vivo; summary of the method: as §4
# [24] = Prodrug conversion in monkey intestine S9 fractions assessed as formation of 1-ethyl-3-[6-fluoro-5-[2-(1-hydroxy-1-methyl-ethyl)pyrimidin-5-yl]-7-[(2R)-tetrahydrofuran-2-yl]-1H-benzimidazol-2-yl]urea by Michaelis-Menten plot analysis; format: ADME, tissue-based, Macaca mulatta; details: rhesus monkey; summary of the method: as §7
# MDCK [25] = assay: as §6; format: ADME, cell-based, Canis lupus familiaris; details: dog; summary of the method: as §3
# Plasma [26] = assay: Prodrug conversion in rat plasma assessed as formation of 1-ethyl-3-[6-fluoro-5-[2-(1-hydroxy-1-methyl-ethyl)pyrimidin-5-yl]-7-[(2R)-tetrahydrofuran-2-yl]-1H-benzimidazol-2-yl]urea at 1 mg/kg, iv measured at 4 hrs by LC-MS/MS analysis; format: ADME, organism-based; details: in vivo; summary of the method: as §5
# [27] = Prodrug conversion in monkey liver S9 fractions assessed as formation of 1-ethyl-3-[6-fluoro-5-[2-(1-hydroxy-1-methyl-ethyl)pyrimidin-5-yl]-7-[(2R)-tetrahydrofuran-2-yl]-1H-benzimidazol-2-yl]urea by Michaelis-Menten plot analysis; format: ADME, subcellular, Macaca mulatta, Liver S9 fraction; details: rhesus monkey; summary of the method: as §7
# Plasma [28] = assay: Prodrug conversion in monkey plasma assessed as formation of 1-ethyl-3-[6-fluoro-5-[2-(1-hydroxy-1-methyl-ethyl)pyrimidin-5-yl]-7-[(2R)-tetrahydrofuran-2-yl]-1H-benzimidazol-2-yl]urea at 1 mg/kg, iv measured at 4 hrs by LC-MS/MS analysis; format: ADME, organism-based, Macaca mulatta; details: rhesus monkey, in vivo; summary of the method: as §5
# [29] = Prodrug conversion in human intestine S9 fractions assessed as formation of 1-ethyl-3-[6-fluoro-5-[2-(1-hydroxy-1-methyl-ethyl)pyrimidin-5-yl]-7-[(2R)-tetrahydrofuran-2-yl]-1H-benzimidazol-2-yl]urea by Michaelis-Menten plot analysis; format: ADME, tissue-based; summary of the method: as §7
# Sequence of Topoisomerase IV (P0C1U9 whole entry): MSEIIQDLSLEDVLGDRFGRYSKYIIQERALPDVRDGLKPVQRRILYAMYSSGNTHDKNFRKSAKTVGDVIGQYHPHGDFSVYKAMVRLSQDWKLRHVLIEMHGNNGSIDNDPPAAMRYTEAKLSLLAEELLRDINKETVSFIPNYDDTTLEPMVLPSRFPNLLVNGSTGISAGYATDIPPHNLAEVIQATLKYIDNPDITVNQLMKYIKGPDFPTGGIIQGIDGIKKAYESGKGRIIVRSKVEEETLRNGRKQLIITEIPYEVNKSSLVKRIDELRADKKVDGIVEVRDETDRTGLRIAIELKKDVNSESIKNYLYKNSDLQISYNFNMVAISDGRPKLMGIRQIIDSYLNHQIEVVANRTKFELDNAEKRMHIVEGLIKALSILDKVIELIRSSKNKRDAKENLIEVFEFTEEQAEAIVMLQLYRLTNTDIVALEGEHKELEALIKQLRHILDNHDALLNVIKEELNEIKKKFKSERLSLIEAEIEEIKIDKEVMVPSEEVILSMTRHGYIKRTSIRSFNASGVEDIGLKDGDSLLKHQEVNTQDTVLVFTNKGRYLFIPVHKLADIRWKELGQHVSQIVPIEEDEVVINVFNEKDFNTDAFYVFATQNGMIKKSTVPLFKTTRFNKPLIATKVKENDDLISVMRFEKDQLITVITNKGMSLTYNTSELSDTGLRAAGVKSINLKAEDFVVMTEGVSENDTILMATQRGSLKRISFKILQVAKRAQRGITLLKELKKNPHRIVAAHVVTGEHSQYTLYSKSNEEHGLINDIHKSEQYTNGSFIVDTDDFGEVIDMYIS
# Sequence of Topoisomerase IV (P0C1S7 whole entry): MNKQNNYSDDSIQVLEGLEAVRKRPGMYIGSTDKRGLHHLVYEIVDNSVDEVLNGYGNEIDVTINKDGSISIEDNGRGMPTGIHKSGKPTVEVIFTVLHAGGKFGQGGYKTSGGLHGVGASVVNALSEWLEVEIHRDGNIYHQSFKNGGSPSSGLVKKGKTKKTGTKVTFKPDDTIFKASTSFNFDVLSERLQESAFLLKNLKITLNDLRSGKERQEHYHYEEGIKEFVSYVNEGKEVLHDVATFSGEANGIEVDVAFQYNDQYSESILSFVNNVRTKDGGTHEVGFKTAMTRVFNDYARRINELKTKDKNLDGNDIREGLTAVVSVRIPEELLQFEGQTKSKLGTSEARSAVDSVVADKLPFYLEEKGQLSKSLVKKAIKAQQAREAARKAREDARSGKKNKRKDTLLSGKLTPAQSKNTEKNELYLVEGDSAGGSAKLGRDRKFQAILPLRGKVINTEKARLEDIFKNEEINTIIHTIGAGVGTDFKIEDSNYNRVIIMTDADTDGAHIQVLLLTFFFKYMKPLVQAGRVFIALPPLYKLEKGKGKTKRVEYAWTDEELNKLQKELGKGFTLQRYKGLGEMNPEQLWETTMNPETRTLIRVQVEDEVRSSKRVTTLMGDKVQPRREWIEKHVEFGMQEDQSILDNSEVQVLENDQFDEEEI
# Sequence of DNA gyrase (P0A0K8 whole entry): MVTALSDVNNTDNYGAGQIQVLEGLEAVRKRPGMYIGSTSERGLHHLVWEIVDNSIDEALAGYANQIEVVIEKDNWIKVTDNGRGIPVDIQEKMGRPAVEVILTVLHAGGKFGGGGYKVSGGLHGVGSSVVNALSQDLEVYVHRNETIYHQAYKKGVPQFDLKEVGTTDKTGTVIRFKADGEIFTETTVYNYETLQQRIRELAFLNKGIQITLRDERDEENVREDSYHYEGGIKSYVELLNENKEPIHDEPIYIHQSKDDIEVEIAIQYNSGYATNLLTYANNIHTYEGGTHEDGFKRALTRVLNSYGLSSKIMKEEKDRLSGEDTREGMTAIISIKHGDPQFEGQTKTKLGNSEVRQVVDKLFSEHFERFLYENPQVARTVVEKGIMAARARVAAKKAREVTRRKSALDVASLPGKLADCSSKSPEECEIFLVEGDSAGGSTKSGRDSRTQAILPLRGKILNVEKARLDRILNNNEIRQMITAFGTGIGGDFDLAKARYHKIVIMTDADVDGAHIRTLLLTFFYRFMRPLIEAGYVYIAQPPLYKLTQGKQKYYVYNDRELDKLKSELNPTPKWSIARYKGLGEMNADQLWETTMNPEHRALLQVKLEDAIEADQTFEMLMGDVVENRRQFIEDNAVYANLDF
# Sequence of DNA gyrase (P20831 whole entry): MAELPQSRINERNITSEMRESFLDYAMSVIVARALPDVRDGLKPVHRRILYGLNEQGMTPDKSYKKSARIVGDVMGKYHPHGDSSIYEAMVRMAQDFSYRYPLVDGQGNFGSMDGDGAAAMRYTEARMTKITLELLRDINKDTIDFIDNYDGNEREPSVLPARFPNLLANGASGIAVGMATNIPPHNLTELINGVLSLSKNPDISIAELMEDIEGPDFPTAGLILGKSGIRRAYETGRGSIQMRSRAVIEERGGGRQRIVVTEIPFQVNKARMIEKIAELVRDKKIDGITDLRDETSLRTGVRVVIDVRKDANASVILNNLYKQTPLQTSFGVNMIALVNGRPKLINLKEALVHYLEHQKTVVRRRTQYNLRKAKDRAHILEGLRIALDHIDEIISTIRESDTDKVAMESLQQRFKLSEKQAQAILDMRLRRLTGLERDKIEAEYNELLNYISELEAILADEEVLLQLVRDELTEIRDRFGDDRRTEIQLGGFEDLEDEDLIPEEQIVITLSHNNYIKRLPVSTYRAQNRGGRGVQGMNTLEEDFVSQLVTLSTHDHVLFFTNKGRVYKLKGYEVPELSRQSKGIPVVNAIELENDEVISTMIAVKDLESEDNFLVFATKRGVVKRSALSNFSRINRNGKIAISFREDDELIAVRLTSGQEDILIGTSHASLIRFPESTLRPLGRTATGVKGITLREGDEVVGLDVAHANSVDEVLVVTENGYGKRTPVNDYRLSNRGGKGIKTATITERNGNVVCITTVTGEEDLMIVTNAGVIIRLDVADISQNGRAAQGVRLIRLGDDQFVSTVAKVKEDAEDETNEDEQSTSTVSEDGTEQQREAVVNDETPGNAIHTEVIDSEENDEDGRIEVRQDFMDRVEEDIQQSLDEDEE
smiles,measurement,setting,value
CCNC(=O)Nc1nc2cc(-c3cnc(C(C)(C)O)nc3)c(F)c([C@H]3CCCO3)c2[nH]1,MIC,Staphylococcus aureus [1],0.06 µg/mL
same,Papp B→A,[2],16.3 ×10⁻⁶ cm/s
same,Drug uptake,Plasma [3],Active
same,Ki,DNA gyrase,< 0.009 µM
same,MIC,Staphylococcus aureus [4],0.016 µg/mL
same,MIC,Staphylococcus aureus [5],0.06 µg/mL
same,Drug uptake,Plasma [6],Active
same,Papp A→B,[7],9.5 ×10⁻⁶ cm/s
same,MIC,Streptococcus pneumoniae,≤ 0.008 µg/mL
same,Drug uptake,Plasma [8],Active
same,Drug uptake,Plasma [9],Active
same,MIC,Enterococcus faecalis,0.016 µg/mL
same,Ki,Topoisomerase IV,0.012 µM
same,Drug uptake,Plasma [10],Active
same,MIC,Enterococcus faecium,0.063 µg/mL
same,Drug uptake,Plasma [11],Active
CCNC(=O)Nc1nc2cc(-c3cnc(C(C)(C)OP(=O)(O)O)nc3)c(F)c([C@H]3CCCO3)c2[nH]1,Km,Liver [12],137 µM
same,Vmax,Liver [12],45.8 pmol/min/mg
same,Activity,Staphylococcus aureus [1],Dose-dependent effect
same,Papp,MDCK [13],impermeable
same,Activity,Staphylococcus aureus [14],>3 deltalog10CFU
same,Km,[15],998 µM
same,Vmax,[15],1162 pmol/min/mg
same,Drug metabolism,Plasma [16],metabolite_detected
same,Ki,DNA gyrase,< 0.009 µM
same,solubility,[17],75 mg/mL
same,MIC,Staphylococcus aureus [4],8 µg/mL
same,Activity,Staphylococcus aureus [5],Dose-dependent effect
same,Km,Liver [18],49.8 µM
same,Vmax,Liver [18],45.5 pmol/min/mg
same,Km,Liver [19],256 µM
same,Vmax,Liver [19],19.3 pmol/min/mg
same,Km,Intestine,736 µM
same,Vmax,Intestine,958 pmol/min/mg
same,Drug metabolism,Plasma [20],metabolite_detected
same,Activity,Staphylococcus aureus [21],>3 deltalog10CFU
same,Drug metabolism,Plasma [22],metabolite_detected
same,Drug metabolism,Plasma [23],metabolite_detected
same,Km,[24],5180 µM
same,Vmax,[24],1974 pmol/min/mg
same,Papp,MDCK [25],impermeable
same,MIC,Streptococcus pneumoniae,0.25 µg/mL
same,MIC,Enterococcus faecalis,1 µg/mL
same,Ki,Topoisomerase IV,0.03 µM
same,Drug metabolism,Plasma [26],metabolite_detected
same,Km,[27],122 µM
same,Vmax,[27],25.2 pmol/min/mg
same,Drug metabolism,Plasma [28],metabolite_detected
same,Vmax,[29],> 1000 pmol/min/mg
same,MIC,Enterococcus faecium,4 µg/mL
C[C@H]1COc2c(N3CCN(C)CC3)c(F)cc3c(=O)c(C(=O)O)cn1c23.C[C@H]1COc2c(N3CCN(C)CC3)c(F)cc3c(=O)c(C(=O)O)cn1c23.O [LEVOFLOXACIN],MIC,Staphylococcus aureus [1],8 µg/mL
same,MIC,Staphylococcus aureus [5],0.25 µg/mL
